CYP2C9 act: CYP2C9 (human) activation | P11712 | recombinant CYP2C9, luciferin-H conversion, luminescence; active compounds read high; factor 1 = untreated enzyme, 0 = blocked | activation factor at 5 µM | 96,000 tested, 1.4% active | AID 1024;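 active = activation factor of 2 or more for CYP2C9 at a 5 µM dose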
Target sequence (P11712 whole entry, looked up): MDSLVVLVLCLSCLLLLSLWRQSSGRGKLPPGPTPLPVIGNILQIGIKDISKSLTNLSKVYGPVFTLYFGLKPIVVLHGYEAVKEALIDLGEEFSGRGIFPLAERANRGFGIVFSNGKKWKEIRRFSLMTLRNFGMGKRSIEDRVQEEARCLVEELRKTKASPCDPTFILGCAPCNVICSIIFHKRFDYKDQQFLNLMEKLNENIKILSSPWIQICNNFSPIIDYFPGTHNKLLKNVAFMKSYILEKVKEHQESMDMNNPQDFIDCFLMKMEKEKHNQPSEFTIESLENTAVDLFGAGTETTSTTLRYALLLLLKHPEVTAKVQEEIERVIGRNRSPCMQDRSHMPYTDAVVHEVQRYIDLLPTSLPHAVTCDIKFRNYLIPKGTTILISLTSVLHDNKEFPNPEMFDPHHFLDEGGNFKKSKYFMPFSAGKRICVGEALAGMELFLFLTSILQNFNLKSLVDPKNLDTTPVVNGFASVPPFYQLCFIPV
CYP2C19 inh: inhibitors of human CYP2C19. P33261. CYP2C19 Supersomes, luciferin-H EGE luminescence, 30 min. inhibition, % at 5 µM. 96,000 tested, 21% active;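 active = CYP2C19 inhibition above a set limit at 5 µM in the primary screen, cut at about 50% in these data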
CYP2C19 activ: increases human CYP2C19 enzyme activity. P33261. recombinant CYP2C19, luciferin-H EGE luminescence; active compounds read high; 0 = fully inhibited enzyme, 1 = untreated enzyme. activation factor at 5 µM. 96,000 tested, under 10 active. AID 1025;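 active = activation factor of at least 2 at 5 µM in the primary screen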
CYP2C9 inh: inhibitors of human CYP2C9. CYP2C9 Supersomes, luciferin-H conversion, luminescence. inhibition, % at 5 µM. 96,000 tested, 20% active. AID 777;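 active = blocking of liver enzyme CYP2C9 beyond about 50% at 5 µM, limit read from the data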
Rev-RRE block: disrupts HIV-1 Rev binding to RRE RNA | P05866 | Rev peptide-RRE RNA binding, FRET | inhibition, % at 8 µM | 97,000 tested, 0.79% active | AID 704;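 active = inhibition above the screen-wide mean plus 3 SD, cut at about 35% in these data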
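assay system = Cy5-tagged RRE RNA duplex with fluorescein-tagged Rev peptide | incubation = 5 + 15 min at 25 °C | also added = labelled Rev peptide | measure = % inhibition of FRET ratio versus controls | benchmarks = DMSO wells as 0% and neomycin B wells as 100% inhibition | measured by = FRET fluorescence readout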
Cav32 inh: inhibitors of human Cav3.2 T-type calcium channel; 100,000 tested, 4% active; O95180; Cav3.2-expressing cells, Fluo-4 calcium fluorescence FDSS; active compounds read low; B-score at 10 µM;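 active = single-dose well whose peak fluorescence ratio is a statistical outlier from its plate by either plate-standardised score or position-corrected B-score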
A number is an active result; n = inactive; x = not tested or not shown. Most compounds without a hit are left out; they make up all but 27% or so of the library.

SMILES	CYP2C9 act	CYP2C19 inh	CYP2C19 activ	CYP2C9 inh	Rev-RRE block	Cav32 inh
Cc1cccc(OCC(=O)NCc2ccncc2)c1C	n	74	n	55	n	x
CCOC(=O)C1=C(O)/C(=C/c2ccc(CNC(=O)C(=O)Nc3ccc(C)cc3)o2)N=C1C	n	66.3	n	90.3	n	n
Cc1nc2cc(C(F)(F)F)ccc2n1C1CCN(CC(=O)N2CCOCC2)CC1	n	n	n	n	n	n
COc1ccc(-n2c(Cc3cccn3C)nnc2SCC(=O)Nc2ccc(C)cc2)cc1	n	n	n	53	x	-7.9
COc1cccc(OCCc2c(C)n[nH]c2C)c1	n	n	n	n	n	n
CC(C)CNC(=S)NNC(=O)c1csc2ccccc12	n	n	n	n	n	n
O=S(=O)(Nc1ncnc2sc3c(c12)CCC3)c1ccc2ccccc2c1	n	n	n	79	n	-4.7
O=C1CC(Cc2ccccc2)C(=O)N1CCc1ccc2c(c1)OCO2 (configuration not stated)	n	86	n	n	n	n
COc1ccc(S(=O)(=O)NCCC(C)C)cc1OC	3.4	96	n	n	n	n
Clc1ccc(-n2c(SC/C=C/c3ccccc3)nnc2-c2cccnc2)cc1	n	55.9	n	n	n	n
CCCn1c(NCc2cccc(OC)c2O)nc2ccccc21	x	x	x	x	n	n
COc1ccc([N+](=O)[O-])cc1NCc1ccccc1C	n	68	n	69	n	n
CC(=O)Nc1ccc(S(=O)(=O)N2CCN(CC(=O)NC3CCCC3)CC2)cc1	n	n	n	n	n	n
Cc1ccc(CNC(=O)c2oc3ccc(S(=O)(=O)N4CCOCC4)cc3c2C)cc1	n	n	n	n	n	n
O=C(Cn1c(NCCCO)nc2ccccc21)c1cccc(Br)c1	n	76	n	82	n	n
CC(C)CCn1c(=O)c2ccccc2c2ccccc2c1=O	n	86	n	80	n	n
Cn1c(CSCc2ccccc2Cl)nnc1SCC(=O)Nc1nccs1	n	n	n	61	n	n
Cc1ccc(-c2cc(C(F)F)n3ncc(C(=O)NCc4ccco4)c3n2)cc1	n	n	n	n	n	n
Cc1ccc(NC(=O)NNC(=O)C2CC(c3cccnc3)=NO2)cc1 (configuration not stated)	n	n	n	n	n	n
O=C(O)C[C@H]1c2ccccc2S(=O)(=O)N1c1ccccc1	x	x	x	x	x	n
O=C(Nc1ccc(F)cc1)N1CCN(c2ccc3nnc(-c4ccc(F)cc4)n3n2)CC1	n	50	n	55	n	n
Cc1cccc(NC(=O)CSc2nnc(-c3ccccc3Br)o2)c1C	n	n	n	n	n	n
CCOC(=O)CSc1ncc(OC)c(Sc2ccc(Cl)cc2)n1	n	n	n	57.5	n	-10.7
c1ccc(N2CCN(c3ncnc4scc(-c5cccs5)c34)CC2)cc1	n	96	n	97	n	n
CCN(CC)S(=O)(=O)c1ccc2oc(C(=O)O)c(C)c2c1	n	n	n	77	n	n
SMILES	CYP2C9 act	CYP2C19 inh	CYP2C19 activ	CYP2C9 inh	Rev-RRE block	Cav32 inh
CC1(C)Cc2c(C#N)c(NC3CCCCC3)nc(-c3ccco3)c2CO1	n	n	n	60	x	n
Cc1noc(C)c1CSc1ncnc2sc3c(c12)CCC3	n	n	n	n	x	n
CC1=CCC2C(=O)N(c3nc(C)cc(C)n3)C(=O)C2C1 (configuration not stated)	n	n	n	n	n	n
CC(C)c1nnc(SCC(=O)NCCC2=CCCCC2)n1N	n	n	n	60	n	n
CCOC(=O)CN1C(=O)C2Cc3ccccc3CN2C1=S (configuration not stated)	n	70	n	n	n	n
OCCNc1nc(N2CCCC2)nc(N2CCCC2)n1	x	x	x	x	n	n
COc1ccc(-n2c3c(cc(C(=O)N4CCCCC4)c2=O)C(=O)CC(C)(C)C3)cc1	n	n	n	n	n	n
COC(=O)C1=C(C(=O)OC)SC(=C2C(=S)C(C)(C)N(C(=O)CC(C)C)c3ccccc32)S1	n	69.8	n	n	n	n
Cc1onc(-c2ccccc2)c1C(=O)N1CCN(S(=O)(=O)c2ccc3c(c2)OCCO3)CC1	n	74	n	n	x	n
COc1ccc(CCNC(=O)CN2CCN(c3cccc(C(F)(F)F)c3)CC2)cc1	n	76.4	n	75.5	n	n

Screens (PubChem)
